Screening data as filed in PubChem.
Compounds with a hit are over-represented: about 1.2% of the library has one in this group of screens.
proCasp7 act – activates human procaspase-7, counter-screen for procaspase-3 activators; recombinant procaspase-7, Ac-DEVD-pNA absorbance 405 nm; D23A/D198A/D206A triple mutant, cannot self-cleave; scale: DMSO 0, 5 µM enzyme 100; hit rate 0.093% among 330,000; activation, % at 8.5 µM;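 active = percent activation above the screen-wide mean plus 3 SD, cut at about 25% in these data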
Target sequence (P55210 whole entry D23A/D198A/D206A): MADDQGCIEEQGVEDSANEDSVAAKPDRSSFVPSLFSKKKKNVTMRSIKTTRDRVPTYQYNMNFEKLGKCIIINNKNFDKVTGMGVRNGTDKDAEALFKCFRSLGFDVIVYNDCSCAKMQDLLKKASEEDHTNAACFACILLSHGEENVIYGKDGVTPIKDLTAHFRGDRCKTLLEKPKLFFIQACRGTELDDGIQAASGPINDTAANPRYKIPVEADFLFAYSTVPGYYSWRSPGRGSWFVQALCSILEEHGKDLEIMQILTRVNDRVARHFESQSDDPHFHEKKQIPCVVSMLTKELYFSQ
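System: Uncleavable procaspase-7 mutant enzyme; Amount: 2 µM procaspase-7 mutant as dispensed; Schedule: 1 h compound preincubation, 2 h substrate cleavage, 25 °C; Measured by: 405 nm absorbance of p-nitroaniline; Evaluation: percent activation from buffer-corrected 0–120 min absorbance change; Control set: low DMSO alone, high DMSO plus 5 µM PC-7.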
PP5 inh – PP5 (human) phosphatase inhibition | inhibition, % at 6.7 µM | hit rate 0.18% among 320,000 | purified PP5c, OMFP substrate fluorescence;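 active = inhibition above the campaign's mean inhibition across all tested compounds plus 3 SD, cut at about 9.5% in these data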;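 also: 0% = DMSO only and 100% = 100 µM cantharidin control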
proCasp3 act – procaspase-3 (human) activation | recombinant procaspase-3 D3A, Ac-DEVD-pNA absorbance 405 nm | hit rate 0.11% among 330,000 | activation, % at 8.5 µM;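 active = activation above the mean of all tested compounds plus 3 SD, cut at about 21% in these data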;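 also: 0% = DMSO alone and 100% = DMSO wells spiked with extra 5 µM PC-3 D3A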
Target sequence (P42574 whole entry D9A/D28A/D175A): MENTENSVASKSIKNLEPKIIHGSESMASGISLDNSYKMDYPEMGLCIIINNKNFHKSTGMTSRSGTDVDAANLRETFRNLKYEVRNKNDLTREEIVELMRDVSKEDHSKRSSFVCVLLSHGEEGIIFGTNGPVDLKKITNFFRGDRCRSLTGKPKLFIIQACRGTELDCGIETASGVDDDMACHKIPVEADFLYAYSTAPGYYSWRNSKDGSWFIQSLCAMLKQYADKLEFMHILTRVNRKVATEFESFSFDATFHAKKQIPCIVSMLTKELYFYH
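assay system = Procaspase-3 D3A mutant | signal = absorbance at 405 nm, 0 and 120 min | times = 1 h preincubation plus 2 h reaction at 25 °C | repeats = single replicate | read-out = % activation between DMSO and enzyme-spiked controls | medium = Zinc-free HEPES saline buffer with Triton X-100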
PP1 counter – blocks human PP1-alpha phosphatase, a PP5 counter-screen | P62136 | purified PP1alpha, OMFP fluorescence | inhibition, % at 6.7 µM | hit rate 0.9% among 320,000 | AID 2235;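 active = inhibition above the mean inhibition of all tested compounds plus 3 SD, computed separately for each screening campaign, cut at about 15% in these data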
PP1 confirm – human PP1 phosphatase inhibition, confirmation; shares compounds with PP1 counter; purified PP1alpha, OMFP substrate fluorescence; inhibition, % at 6.7 µM; hit rate 52% among 1,900; AID 2358;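 active = mean PP1 inhibition above a set limit taken from the earlier primary screen, cut at about 15% in these data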
PP5 inh counter – counter-screen for PP1 inhibitors: human PP5 phosphatase inhibition; shares compounds with PP1 counter; purified PP5c, OMFP fluorescence; inhibition, % at 6.7 µM; hit rate 4% among 1,900; AID 2360;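 active = mean PP5 inhibition over triplicate wells above about 9.5% taken from the earlier PP1 screen, limit read from the data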
Active calls of the source: *; x = no result given.

SMILES	proCasp7 act	PP5 inh	proCasp3 act	PP1 counter	PP1 confirm	PP5 inh counter
Cn1c(=O)c2[nH]c(N=Nc3ccc(N)cc3N)nc2n(C)c1=O	0	0	16	-1	x	x
CCCOc1ccc(C(C)=O)cc1CSc1nc(O)cc(=O)[nH]1	-8	-1	1	19*	3	-1
COc1c(OC)c(O)c2c(=O)c(O)c(-c3ccccc3)oc2c1OC	13	1	9	18*	30*	-4
Oc1cccc2ccc(/C=C/c3c(F)cccc3Cl)nc12	10	0	6	5	x	x
CCOC(=O)c1c(C)[nH]c(C(=O)OCC(=O)c2c(N)n(C)c(=O)n(C)c2=O)c1C	9	-1	6	-1	x	x
O=C1CC(=C2c3ccccc3-c3ccccc32)C(=O)N1CCCCN1CCN(c2ccccc2)CC1	6	0	0	26*	28*	-3
CCOC(=O)C1=C(O)C(=O)N(c2ccc(S(N)(=O)=O)cc2)C1c1ccc(Br)cc1 (stereo unspecified)	2	2	-3	21*	7	-7
Nc1cccc2nsnc12	-26	1	-20	-2	x	x
CC1(C)CC(=O)C2=C(C1)Nc1ccccc1NC2c1ccc([N+](=O)[O-])cc1 (stereo unspecified)	6	0	-4	-6	x	x
O=C(O)C1C2C=CC(O2)C1C(=O)NCCC1=CCCCC1 (stereo unspecified)	-2	2	-3	-6	x	x
O=C(NCC1CCCO1)C(=O)N/N=C/c1ccc(OCc2ccccc2Cl)cc1 (stereo unspecified)	-4	-1	6	-1	x	x
c1ccc(Nc2nc(-c3ccccn3)cs2)cc1	9	6	-6	50*	46*	3
O=C1CC(N2C(=O)/C(=C/C=C/c3ccccc3)SC2=S)C(=O)N1c1ccccc1 (stereo unspecified)	-12	-7	-57	24*	8	-2
CN(Cc1ccccc1)S(=O)(=O)c1ccc(Cl)c(C(=O)NCCCN2CCOCC2)c1	11	3	4	-8	x	x
CCOC(=O)C1=C(COC(=O)CCOc2ccccc2C)NC(=O)NC1C (stereo unspecified)	7	0	0	-4	x	x
FC(F)(F)c1cc(CCN2CCNC[C@H]2Cc2cccc3ccccc23)cc(C(F)(F)F)c1	-4	6	-12	23*	-2	1
CCCCNC(=O)CC1Nc2ccccc2NC1=O (stereo unspecified)	7	0	6	-4	x	x
O=C1CCCN1c1ccc(C(=O)N(Cc2nnc(-c3ccc(Cl)cc3)o2)C2CC2)cc1	-4	2	1	18*	-3	-5
CC1=NNC(=O)/C1=C\c1cn(-c2ccccc2)nc1-c1cccs1	-3	3	-18	19*	10	0
CCCCCCOc1ccc(/C(C)=N/NC2=NCCN2)cc1[N+](=O)[O-]	15	3	-3	20*	9	2
COc1ccccc1/C=C1\SC(=S)N(CCC(=O)Nc2ccc(C(=O)O)c(O)c2)C1=O	-4	3	-3	27*	14	1
COC(=O)C1C(O)=C(C=Nc2ccccc2)C(=O)CC1(C)C (stereo unspecified)	6	-2	4	0	x	x
CCc1ccc(S(=O)(=O)/N=C2\C=C(Nc3ccc(C(=O)O)cc3)C(=O)c3ccccc32)cc1	-17	11*	-2	15*	16*	44*
COc1cccc2c(=O)c3cccc(N)c3[nH]c12	-13	1	-26	20*	19*	13*
COCCN(C(=O)COC(=O)C1CC1)c1c(N)n(Cc2ccccc2)c(=O)[nH]c1=O	9	0	6	-6	x	x
SMILES	proCasp7 act	PP5 inh	proCasp3 act	PP1 counter	PP1 confirm	PP5 inh counter
COc1cnc(-c2ccccn2)nc1Oc1ccccc1Cl	3	-1	-4	30*	38*	1
CCCN(CCC)S(=O)(=O)c1ccc(C(=O)Nc2nnc(CSC)o2)cc1	15	-2	0	24*	22*	-2
CN1CCN(C(c2ccccn2)c2cc(Cl)c3cccnc3c2O)CC1 (stereo unspecified)	5	9	1	72*	59*	6
CCCCNC(=O)C(C)N(CCN(C)C)C(=O)CCCN1C(=O)NC(c2ccc([N+](=O)[O-])cc2)C(C(=O)OCc2ccccc2)=C1C (stereo unspecified)	3	x	-5	x	x	x
CCOc1cc(/C=C2\C(=N)N3N=C(S(C)(=O)=O)SC3=NC2=O)ccc1OCCOc1cccc(OC)c1	6	2	0	12	x	x
CC1(O)C(=O)C=C2C=C(c3ccc(C#N)cc3)OC=C2C1=O (stereo unspecified)	-10	1	1	35*	21*	-3
COc1ccccc1C1C2=C(N=c3s/c(=C/c4cccc(OCC(=O)O)c4)c(=O)n31)c1ccccc1CC2 (stereo unspecified)	-11	3	-15	20*	19*	0
O=C(N/N=C\c1ccc(Cl)s1)c1ccc(Cn2cccn2)o1	6	-4	-4	0	x	x
COc1ccc(NC(=O)C2(c3ccc(NC(=O)c4ccc(OC(C)=O)cc4)cc3)CCCC2)cc1	-6	0	8	18*	24*	-7
Cn1c(=O)oc2cc(S(=O)(=O)Nc3ccc(F)cc3)ccc21	15	3	7	-1	x	x
COCCCNC(=O)c1ccc(OC)c(OC2CCN(C(C)C)CC2)c1	2	0	-1	-2	x	x
Nc1c(S(=O)(=O)O)cc(NC(=O)c2ccccc2)c2c1C(=O)c1ccccc1C2=O	-8	7	-8	31*	18*	2
CC(C)Oc1ccc(C(=O)Nc2ccc(N3CCCC3)cc2)cc1	13	3	1	13	x	x
CCC(=O)NC(c1ccccc1OC)c1ccc2cccnc2c1O (stereo unspecified)	8	1	-1	0	x	x
CCCCOc1ccc(/C=N/Nc2cc(N3CCOCC3)nc(C)n2)cc1	-5	5	-4	3	x	x
CC(=O)NC1C(=O)N(CCN2CCOCC2)c2ccc(Br)cc21 (stereo unspecified)	-21	4	-18	38*	38*	-2
CCN1/C(=C\C(=S)Nc2ccccc2)Sc2ccccc21	-52	-1	-17	-6	x	x
Cc1ccccc1NC(=O)C1CCC(=O)N1 (stereo unspecified)	1	0	1	2	x	x
CC1(C)CC(=O)c2c(O)cc(OCC(=O)N3CCN(c4ccccc4)CC3)cc2O1	-9	3	2	20*	-2	-5
O=C(CCNc1ccc(Cc2ccncc2)cc1)c1ccc([N+](=O)[O-])cc1	-28	-1	-22	18*	5	-1
CCC(=O)OC1(C)C(=O)C=C2C=C(c3ccc(C#N)cc3)OC=C2C1=O (stereo unspecified)	-8	1	9	9	x	x
COC(=O)[C@H](CCSC)NC(=O)Cn1cnc2c(SC)nc(N)nc21	9	x	-2	x	x	x
